Results taken from ChEMBL document CHEMBL4177755, “Combating Drug-Resistant Fungi with Novel Imperfectly Amphipathic Palindromic Peptides” (J Med Chem, 2018).
Calls of active or inactive are those of the source. The rule behind the calls is not given here.

How the values were obtained:
Escherichia coli [1] = test: Antibacterial activity against Escherichia coli ATCC 25922 after 18 hrs in presence of 50% human heat-inactivated serum by broth dilution method; format: functional; conditions: ATCC 25922, 18 h
Lipid bilayer = test: Binding affinity to phosphatidylcholine/phosphatidylethanolamine/phosphatidylinositol/ergosterol large unilamellar vesicle assessed as induction of calcein leakage after 15 mins by spectrofluorophotometric method
Procedure, shortened: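 Compositions were PG/CL/PE 2:1:7 w/w/w (E. coli membrane mimic; lines 4,5) and PC/PE/PI/ergosterol 5:4:1:2 w/w/w/w (fungal membrane mimic; lines 2,3). Lipids underwent 20 freeze–thaw cycles and were extruded through 100 nm filters; free calcein was removed by gel filtration.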

Escherichia coli [2] = test: Induction of reactive oxygen species generation in Escherichia coli ATCC 25922 at 0.5 to 4 uM after 1 hr by DCFH-DA dye-based spectrofluorophotometric method; format: functional, organism-based
Procedure, shortened: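 E. coli ATCC 25922 and C. albicans cgmcc 2.2086 cells were exposed to a range of peptide concentrations up to 32 μM. ROS levels were read by fluorescence and expressed relative to untreated cells. Values are mean ± SEM of three independent experiments.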

In the case of H-RRIRIIIRIRR-NH2, the MIC (Escherichia coli [1]) is reported as 8 µM, the Activity (Lipid bilayer) is reported as “Dose-dependent effect” and the Activity (Escherichia coli [2]) is reported as “inactive”.
